In ChEMBL document CHEMBL4613269, “2-((4-Arylpiperazin-1-yl)methyl)benzonitrile Derivatives as Orally Available Inhibitors of Hepatitis C Virus with a Novel Mechanism of Action” (J Med Chem, 2020):
pEC50: −log10 of the molar value. Active and inactive are the calls of the source. The calls are words filed in the database; no cut-off is given here.

Key:
[1] = Half life in beagle dog at 5 mg/kg, iv measured after 0.08 to 72 hrs post dose by LC-MS/MS analysis; type: ADME, organism-based, Canis lupus familiaris; conditions: in vivo
[2] = Drug level in Sprague-Dawley rat at 5 mg/kg, iv measured after 72 hrs post dose by LC-MS/MS analysis; type: ADME, organism-based; conditions: in vivo, read-out: Drug uptake
Procedure, shortened: (§1)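 Single dose to fasted (12 h) animals: oral gavage 15 mg/kg as suspension in 0.5% CMC-Na, or iv 5 mg/kg dissolved in citric acid buffer pH 5.0 with 2.5% DMSO. Jugular vein blood on heparin at 0.08 (iv only) to 72 h. Plasma assayed by LC-MS/MS; parameters from noncompartmental analysis.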

[3] = system: Hepatitis C virus; test: Antiviral activity against HCV expressing NS5B S282T mutant by qRT-PCR analysis based by Reed-Muench method; type: functional, organism-based, Hepacivirus hominis
Procedure, shortened: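 Huh7.5 cells seeded at 3×10^4/cm², infected 24 h later with wild-type or mutant HCV stock while compound or solvent was added at the same time. Intracellular HCV RNA measured by qRT-PCR at 72 h, normalised to GAPDH, 2^-ΔCT method. EC50 by Reed & Muench from eight-step 1:5 serial dilutions, triplicate wells.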

[4] = Half life in Sprague-Dawley rat at 15 mg/kg, po measured after 0.08 to 72 hrs post dose by LC-MS/MS analysis; type: ADME, organism-based; conditions: in vivo; procedure, shortened: as §1
[5] = Selectivity index, ratio of CC50 for cytotoxicity in human Huh7.5 cells assessed as reduction in cell viability incubated for 96 hrs by MTT assay to EC50 for antiviral activity against HCV J6/JFH/JC1 infected in human Huh7.5 cells incubated for 72 hrs by In-Cell Western assay; type: toxicity, cell-based; conditions: read-out: Ratio CC50/EC50
Procedure, shortened: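 HCVcc (MOI=0.1) infected Huh7.5 cells co-treated with eight-step 1:5 serial dilutions, triplicate wells. After 72 h, fixed, permeabilized, and stained for HCV Core and GAPDH with IR-dye secondaries. Core normalized to GAPDH. CC50 came from MTT at 96 h in uninfected Huh7.5 cells. EC50/CC50 were derived by Reed & Muench, mean ± SD of three independent experiments.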

[6] = Selectivity index, ratio of CC50 for cytotoxicity in human Huh7.5 cells assessed as reduction in cell viability incubated for 96 hrs by MTT assay to EC50 antiviral activity against HCV J6/JFH/JC1 infected in human Huh7.5 cells assessed as reduction in viral RNA levels incubated for 72 hrs by qRT-PCR analysis; type: toxicity, cell-based; conditions: read-out: Ratio CC50/EC50
Procedure, shortened: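 Selectivity index = CC50/EC50. CC50: Huh7.5 cells seeded at 3×10^4/cm², medium with compound added at 24 h, MTT read at 96 h. EC50: HCVcc-infected Huh7.5 cells treated for 72 h, HCV RNA by qRT-PCR normalised to GAPDH. Serial 1:5 dilutions in eight steps, Reed & Muench calculation, means ± SD of three independent experiments.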

[7] = Drug level in Sprague-Dawley rat at 5 mg/kg, iv measured after 24 hrs post dose by LC-MS/MS analysis; type: ADME, organism-based; conditions: in vivo, read-out: Drug uptake; procedure, shortened: as §1
[8] = system: Hepatitis C virus; test: Antiviral activity against HCV GS4.3 infected in human Huh7.5 cells assessed as […] at 0.008 to 1 uM incubated with drug for 2 hrs after viral infection and measured after 72 hrs by Western blot assay; type: functional, organism-based; conditions: Hepacivirus hominis
[9] = AUC (0 to 72 hrs) in Sprague-Dawley rat at 15 mg/kg, po measured after 0.08 to 72 hrs post dose by LC-MS/MS analysis; type: ADME, organism-based; parameters: dose 15 mg/kg, time < 72 hr, route oral; conditions: in vivo; procedure, shortened: as §1
[10] = Apparent Volume of distribution in beagle dog at 5 mg/kg, iv measured after 0.08 to 72 hrs post dose by LC-MS/MS analysis; type: ADME, organism-based, Canis lupus familiaris; conditions: in vivo, read-out: Vz; procedure, shortened: as §1
[11] = Half life in Sprague-Dawley rat at 5 mg/kg, iv measured after 0.08 to 72 hrs post dose by LC-MS/MS analysis; type: ADME, organism-based; conditions: in vivo; procedure, shortened: as §1
[12] = system: Hepatitis C virus; test: Antiviral activity against HCV genotype 2a pseudoparticle infected in human Huh7.5 cells assessed as reduction in viral replication; type: functional, organism-based; conditions: Hepacivirus hominis; subtype 2a
Procedure, shortened: (§2)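 Genotype 1b or 2a HCV pseudoparticles made by co-transfecting HEK 293T cells with envelope and luciferase-reporter HIV plasmids; input standardized by luciferase. Huh7.5 cells co-incubated with compound and HCVpp for 4 h at 37°C, washed, then luciferase read at 72 h.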

[13] = Clearance in beagle dog at 15 mg/kg, po measured after 0.08 to 72 hrs post dose by LC-MS/MS analysis; type: ADME, organism-based, Canis lupus familiaris; conditions: in vivo; procedure, shortened: as §1
[14] = Selectivity index, ratio of CC50 for cytotoxicity in African green monkey Vero cells to EC50 for Antiviral activity against Coxsackievirus B3 infected in Vero cells; type: toxicity, cell-based; conditions: read-out: Ratio CC50/EC50
[15] = Cmax in Sprague-Dawley rat at 5 mg/kg, iv measured after 0.08 to 72 hrs post dose by LC-MS/MS analysis; type: ADME, organism-based; parameters: dose 5 mg/kg, route intravenous; conditions: in vivo; procedure, shortened: as §1
[16] = system: Hepatitis C virus; test: Synergistic antiviral activity against HCV infected in human Huh7.5 cells assessed as reduction in HCV core protein level by measuring (q) value at 0.1 uM in presence of 0.1 uM sofosbuvir incubated for 72 hrs by Western blot assay based Webb method relative to control; type: functional, Hepacivirus hominis
Procedure, shortened: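 Huh7.5 cells in 6-well plates were infected with HCV in the presence of 0.1 μM test compound combined with simeprevir 0.025 μM, sofosbuvir 0.1 μM or daclatasvir 0.016 nM. Western blot at 72 h gave HCV core protein relative to actin, normalized to control. q calculated by Webb's method (q<1 antagonism, =1 addition, >1 synergy); over 3 independent experiments.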

[17] = Toxicity in Kunming mouse assessed as effect on blood urea nitrogen level at 250 to 1000 mg/kg dosed via single oral gavage and measured on day 7 post treatment; type: organism-based; conditions: in vivo
Procedure, shortened: (§3)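 Kunming mice, 4 groups of n = 6 (3 male, 3 female). Fasted from 12 h before to 1 h after dosing. Single oral gavage of 250, 500 or 1000 mg/kg suspended in 0.5% CMC-Na, or vehicle alone. Followed for 7 days: survival, body weight before and at day 7. Day-7 blood taken for AST, ALT, urea nitrogen and creatinine.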

[18] = system: Hepatitis C virus; test: Antiviral activity against HCV GS4.3 infected in human Huh7.5 cells assessed as reduction in viral replication at 1 uM simultaneously treated with viral infection for 15 mins to 2 hrs and measured after 72 hrs by In-Cell Western assay; type: functional, organism-based; conditions: Hepacivirus hominis
Procedure, shortened: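 Huh7.5 cells infected with HCV while incubated with compound, either for 4 h across a concentration series or at 1.0 µM for varied times down to 15 min. Supernatant then replaced with fresh medium. Intracellular Core protein measured by In-Cell Western at 72 h.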

[19] = Tmax in Sprague-Dawley rat at 15 mg/kg, po measured after 0.08 to 72 hrs post dose by LC-MS/MS analysis; type: ADME, organism-based; conditions: in vivo
[20] = Oral bioavailability in Sprague-Dawley rat at 5 mg/kg measured after 0.08 to 72 hrs after dose by LC-MS/MS analysis; type: ADME, organism-based; conditions: in vivo
[21] = Apparent Volume of distribution in Sprague-Dawley rat at 5 mg/kg, iv measured after 0.08 to 72 hrs post dose by LC-MS/MS analysis; type: ADME, organism-based; conditions: in vivo, read-out: Vz; procedure, shortened: as §1
[22] = system: Hepatitis C virus; test: Antiviral activity against HCV genotype 1b pseudoparticle infected in human Huh7.5 cells assessed as reduction in viral replication; type: functional, organism-based; conditions: Hepacivirus hominis; subtype 1b; procedure, shortened: as §2
[23] = Toxicity in Kunming mouse assessed as effect on AST level at 250 to 1000 mg/kg dosed via single oral gavage and measured on day 7 post treatment; type: organism-based; conditions: in vivo; procedure, shortened: as §3

**Q.** Which results are given for `CN(C)CCN(C)c1ccc(C#N)c(CN2CCN(c3ccc(Cl)cc3)CC2)c1`?
**A.** half-life [1]: 7.28 h; concentration at 72 h [2]: 9.2 ng/mL; pEC50 [3]: 8.36; half-life [4]: 12.8 h; selectivity ratio [5]: 111 to 154; selectivity ratio [6]: 671; concentration at 24 h [7]: 77 ng/mL; Activity [8]: Active; AUC(0-t) at 72 h [9]: 9590 ng·h/mL; Vd [10]: 49.2 L/kg; half-life [11]: 14.3 h; Activity [12]: Dose-dependent effect; CL/F [13]: 200 mL/min/kg; selectivity ratio [14]: 3; Cmax [15]: 617 ng/mL; Ratio [16]: 1.08; Activity [17]: Non-Toxic; Activity [18]: Active; Tmax [19]: 3.08 h; bioavailability [20]: 39%; Vd [21]: 20.1 L/kg; Activity [22]: Dose-dependent effect; Activity [23]: Non-Toxic
